We go through six compounds from ChEMBL document CHEMBL5104228, “Mechanistic insight into the repair of C8-linked pyrrolobenzodiazepine monomer-mediated DNA damage” (2022).

Active and inactive are the calls of the source. The calls are words filed in the database; no cut-off is given here.

Test [1] is described as follows: Binding affinity to AT-rich 5'-fluoro and 3'-TAMRA tagged 5'-TAT-ATA-TAG-ATA-TTT-TTT-TAT-CTA-TAT-ATA-3' hairpin DNA (unknown origin) assessed as thermal stabilization by measuring change in melting temperature at 1 uM incubated for 3 hrs by FRET analysis. Put shortly: (§1)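 Fluorophore/quencher-tagged hairpin DNA, AT-rich (Sequence 1) or GC-rich (Sequence 2), incubated with compound for 3 h or 24 h, then thermally melted. Melt curves were compared against a DNA-only control for the same sequence. Each reaction was run in triplicate.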

Test [2] is described as follows: Binding affinity to AT-rich 5'-fluoro and 3'-TAMRA tagged 5'-TAT-ATA-TAG-ATA-TTT-TTT-TAT-CTA-TAT-ATA-3' hairpin DNA(unknown origin) assessed as thermal stabilization by measuring change in melting temperature at 1 uM incubated for 24 hrs by FRET analysis. A digest of the protocol: as §1
The nature of test [3]: Binding affinity to GC-rich 5'-fluoro and 3'-TAMRA tagged 5'-TAT-AGG-GAC-AGC-CCT-ATA-3' hairpin DNA (unknown origin) assessed as thermal stabilization by measuring change in melting temperature at 1 uM incubated for 3 hrs by FRET analysis. Put shortly: as §1
The nature of test [4]: Binding affinity to GC-rich 5'-fluoro and 3'-TAMRA tagged 5'-TAT-AGG-GAC-AGC-CCT-ATA-3' hairpin DNA (unknown origin) assessed as thermal stabilization by measuring change in melting temperature at 1 uM incubated for 24 hrs by FRET analysis. Put shortly: as §1
In test [5] the test system is Caulobacter vibrioides. The test can be described thus: Induction of DNA damage in Caulobacter vibrioides assessed as increase in cell death upto 1 ug/ml and measured after 2 days by agar dilution method. In kind it is functional, organism-based. The note with it: dose <= 1.0 µg/ml, time 2.0 day, DDE = dose-dependent effect. For orientation: Agar dilution tests growth on a series of plates holding different concentrations.

Test [6] concerns Caulobacter vibrioides. Kind of test: Induction of DNA damage in Caulobacter vibrioides assessed as accumulation of SOS-induced YFP at 0.5 ug/ml incubated upto 2 hrs by fluorescence microscopy. In kind it is functional, organism-based. The note with it: dose 0.5 µg/ml.
The test system of test [7] is Caulobacter vibrioides. The test can be described thus: Effect on DNA damage repair in Caulobacter vibrioides lacking recA expression assessed as decrease in cell survival rate upto 1 ug/ml and measured after 2 days by agar dilution method. In kind it is functional, organism-based. The note with it: dose <= 1.0 µg/ml, time 2.0 day.
Test [8] concerns Caulobacter vibrioides. The test can be described thus: Effect on DNA damage repair in Caulobacter vibrioides lacking recA, lexA and sidA expression assessed as decrease in cell survival rate upto 1 ug/ml and measured after 2 days by agar dilution method. The note with it: dose <= 1.0 µg/ml, time 2.0 day. In kind it is functional, organism-based.
Test [9] deals with Caulobacter vibrioides. The test can be described thus: Effect on DNA damage repair in Caulobacter vibrioides lacking DnaE2 expression assessed as decrease in cell survival rate upto 1 ug/ml and measured after 2 days by agar dilution method. In kind it is functional, organism-based. The note with it: dose <= 1.0 µg/ml, time 2.0 day.
In test [10] the test system is Caulobacter vibrioides. Kind of test: Effect on DNA damage repair in Caulobacter vibrioides lacking recF expression assessed as decrease in cell survival rate upto 1 ug/ml and measured after 2 days by agar dilution method. The note with it: dose <= 1.0 µg/ml, time 2.0 day. In kind it is functional, organism-based.
The subject of test [11] is Caulobacter vibrioides. Kind of test: Effect on DNA damage repair in Caulobacter vibrioides lacking recO expression assessed as decrease in cell survival rate upto 1 ug/ml and measured after 2 days by agar dilution method. In kind it is functional, organism-based. The note with it: dose <= 1.0 µg/ml, time 2.0 day.
Test [12] relates to Caulobacter vibrioides. Kind of test: Effect on DNA damage repair in Caulobacter vibrioides lacking recR expression assessed as decrease in cell survival rate upto 1 ug/ml and measured after 2 days by agar dilution method. The note with it: dose <= 1.0 µg/ml, time 2.0 day. Type of test: functional, organism-based.
Test [13] relates to Caulobacter vibrioides. The test can be described thus: Effect on DNA damage repair in Caulobacter vibrioides lacking addAB expression assessed as decrease in cell survival rate upto 1 ug/ml and measured after 2 days by agar dilution method. The note with it: dose <= 1.0 µg/ml, time 2.0 day. In kind it is functional, organism-based.
Test [14] relates to Caulobacter vibrioides. Kind of test: Effect on DNA damage repair in Caulobacter vibrioides lacking recN expression assessed as decrease in cell survival rate upto 1 ug/ml and measured after 2 days by agar dilution method. In kind it is functional, organism-based. The note with it: dose <= 1.0 µg/ml, time 2.0 day.
Test [15] has as its system Caulobacter vibrioides. The test can be described thus: Effect on DNA damage repair in Caulobacter vibrioides expressing Gam-GFP reporter system assessed as increase in double stranded break by measuring Gam localization in cells at 0.5 ug/ml and measured after 2 hrs by fluorescence analysis. The note with it: dose 0.5 µg/ml. Type of test: functional. Put shortly:
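Wild-type Caulobacter carrying a Gam-GFP reporter; after drug treatment, cells imaged by fluorescence microscopy and percentage of cells with Gam-GFP foci scored ([…] cells). Three independent experiments; mean and SD reported.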

Test [16] has as its system Caulobacter vibrioides. The test can be described thus: Effect on DNA damage repair in Caulobacter vibrioides lacking alkB expression assessed as decrease in cell survival rate upto 1 ug/ml and measured after 2 days by agar dilution method. In kind it is functional, organism-based. The note with it: dose <= 1.0 µg/ml, time 2.0 day. A digest of the protocol:
(§2)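 Survival of Caulobacter wild type, ΔmutL and ΔalkB strains was tested across increasing drug doses. Cultures were serially diluted and spotted, and growth was scored along the dilution series. At least three independent experiments were run per strain, with mean and SEM of all repeats plotted.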

Test [17] relates to Caulobacter vibrioides. Kind of test: Effect on DNA damage repair in Caulobacter vibrioides lacking mutL expression assessed as decrease in cell survival rate upto 1 ug/ml and measured after 2 days by agar dilution method. In kind it is functional, organism-based. The note with it: dose <= 1.0 µg/ml, time 2.0 day. A digest of the protocol: as §2
The subject of test [18] is Caulobacter vibrioides. The test can be described thus: Effect on DNA damage repair in Caulobacter vibrioides lacking uvrA expression assessed as decrease in cell survival rate upto 1 ug/ml and measured after 2 days by agar dilution method. In kind it is functional, organism-based. The note with it: dose <= 1.0 µg/ml, time 2.0 day.
The test system of test [19] is Caulobacter vibrioides. The test can be described thus: Effect on DNA damage repair in Caulobacter vibrioides lacking uvrA expression and expressing Gam-GFP reporter system assessed as fold increase in double stranded break by measuring Gam localization in cells at 0.5 ug/ml and measured after 2 hrs by fluorescence analysis. The note with it: dose 0.5 µg/ml. Type of test: functional.

The subject of test [20] is Caulobacter vibrioides. Kind of test: Effect on DNA damage repair in Caulobacter vibrioides lacking recN expression and expressing Gam-GFP reporter system assessed as fold increase in double stranded break by measuring Gam localization in cells at 0.5 ug/ml and measured after 2 hrs by fluorescence analysis. The note with it: dose 0.5 µg/ml.
The test system of test [21] is Caulobacter vibrioides. The test can be described thus: Effect on DNA damage repair in Caulobacter vibrioides assessed as fold change as increase in rifampicin resistance colonies at 2 ug/ml incubated for 0.5 hrs followed by culture in new media and treated with rifampicin and measured after 48 hrs by colony formation assay. Type of test: functional. The note with it: dose 2 µg/ml. A digest of the protocol:
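Caulobacter cells exposed to drug; rifampicin-resistant colony counts expressed as fold change relative to untreated control (no DNA damage). Three independent experiments; mean and SD reported.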

Test [22] deals with Caulobacter vibrioides. The test can be described thus: Effect on DNA damage repair in Caulobacter vibrioides expressing Gam-GFP reporter system assessed as increase in double stranded break by measuring Gam localization in cells at 25 to 50 ug/ml and measured after 2 hrs by fluorescence analysis. Type of test: functional, organism-based. The note with it: dose 25-50 µg/ml.

The subject of test [23] is Caulobacter vibrioides. Kind of test: Induction of DNA damage in Caulobacter vibrioides assessed as accumulation of SOS-induced YFP at 1 ug/ml incubated upto 2 hrs by fluorescence microscopy. The note with it: dose 1.0 µg/ml. Type of test: functional, organism-based.
Test [24] deals with Caulobacter vibrioides. The test can be described thus: Effect on DNA damage repair in Caulobacter vibrioides expressing Gam-GFP reporter system assessed as increase in double stranded break by measuring Gam localization in cells at 2 ug/ml and measured after 2 hrs by fluorescence analysis. The note with it: dose 2 µg/ml. Type of test: functional. Put shortly: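 Wild-type Caulobacter carrying a Gam-GFP reporter was drug-treated and imaged by fluorescence microscopy. The readout was the percentage of cells with Gam-GFP foci, counting […] cells. Mean and SD are from three independent experiments.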

In test [25] the test system is Caulobacter vibrioides. Kind of test: Effect on DNA damage repair in Caulobacter vibrioides lacking uvrA expression and expressing Gam-GFP reporter system assessed as fold increase in double stranded break by measuring Gam localization in cells at 1 ug/ml and measured after 2 hrs by fluorescence analysis. In kind it is functional. The note with it: dose 1 µg/ml.
Test [26] concerns Caulobacter vibrioides. The test can be described thus: Effect on DNA damage repair in Caulobacter vibrioides lacking recN expression and expressing Gam-GFP reporter system assessed as fold increase in double stranded break by measuring Gam localization in cells at 2 ug/ml and measured after 2 hrs by fluorescence analysis. The note with it: dose 2 µg/ml.

A word on the ΔTm: it is the change in melting temperature against a reference sample. Regarding `COC(=O)c1cc2cc(NC(=O)c3cc(NC(=O)CCCOc4cc5c(cc4OC)C(=O)N4CCC[C@H]4C=N5)cn3C)ccc2s1`, the ΔTm came out at 14 °C in [1], 15.6 °C in test [2], 15.6 °C in [3] and 15.9 °C in [4]. In addition, the Activity entry in the test on Caulobacter vibrioides [5] is “Dde”; in the test on Caulobacter vibrioides [15], 5%; in the test with Caulobacter vibrioides [19], 56%. In addition, the outcome in the test with Caulobacter vibrioides [6], in the test with Caulobacter vibrioides [7], in the test with Caulobacter vibrioides [8], with Caulobacter vibrioides [9], in the test on Caulobacter vibrioides [10] and with Caulobacter vibrioides [11] was Active. Also, the result with Caulobacter vibrioides [12], in the test on Caulobacter vibrioides [13], in the test with Caulobacter vibrioides [14], in the test with Caulobacter vibrioides [16], in the test on Caulobacter vibrioides [17] and with Caulobacter vibrioides [18] was Active. In addition, the “fold change (FC)” value in the test on Caulobacter vibrioides [20] is 2.
Turning to `CO[C@@]12[C@H](COC(N)=O)C3=C(C(=O)C(C)=C(N)C3=O)N1C[C@@H]1N[C@@H]12` [MITOMYCIN], the ΔTm in [1] came to 12.6 °C; in test [2] it was 12.8 °C; in test [3] it was 11.5 °C; in test [4], 11.8 °C. Further, the Activity entry in the test with Caulobacter vibrioides [5] is “Dde”; in the test with Caulobacter vibrioides [15], 5%; with Caulobacter vibrioides [19] it was 10%. Besides, the outcome with Caulobacter vibrioides [6], in the test on Caulobacter vibrioides [7], in the test on Caulobacter vibrioides [16] and in the test with Caulobacter vibrioides [17] was Active. The “fold change (FC)” value with Caulobacter vibrioides [21] amounted to 2.5; in the test on Caulobacter vibrioides [20], 2.
Take `COC(=O)c1cc(NC(=O)c2cc(NC(=O)CCCOc3cc4c(cc3OC)C(=O)N3CCC[C@H]3C=N4)cn2C)cn1C`: the ΔTm came to 18.9 °C in test [1], 21.1 °C in test [2], 18.6 °C in [3] and 19.2 °C in test [4].
Consider `CCn1cc(C(=O)O)c(=O)c2cc(F)c(N3CCNCC3)cc21`, for which the outcome with Caulobacter vibrioides [22] and in the test on Caulobacter vibrioides [18] was Active.
For the compound `COC(=O)c1cc(-c2ccc(NC(=O)c3cc(NC(=O)CCCOc4cc5c(cc4OC)C(=O)N4CCC[C@H]4C=N5)cn3C)cc2)cn1C`, the ΔTm in test [1] stood at 15.7 °C; in test [2], 18.5 °C; in test [3], 16.3 °C; in [4], 17.4 °C. In addition, the Activity result with Caulobacter vibrioides [5] was “Dde”; with Caulobacter vibrioides [24], 5%; with Caulobacter vibrioides [25], 40%. Further, the outcome with Caulobacter vibrioides [23], in the test on Caulobacter vibrioides [7], in the test with Caulobacter vibrioides [8], with Caulobacter vibrioides [9], in the test with Caulobacter vibrioides [10] and in the test on Caulobacter vibrioides [11] was Active. Moreover, the outcome in the test with Caulobacter vibrioides [12], in the test with Caulobacter vibrioides [13], in the test with Caulobacter vibrioides [14], in the test on Caulobacter vibrioides [16], with Caulobacter vibrioides [17] and with Caulobacter vibrioides [18] was Active. Moreover, the “fold change (FC)” value in the test on Caulobacter vibrioides [26] is 2.
In the case of `COS(C)(=O)=O`, the result in the test with Caulobacter vibrioides [18] was Active.
